According to ChEMBL document CHEMBL1134964, “Heterocyclic benzazole derivatives with antimycobacterial in vitro activity” (2002):
In brackets after ≈: the same amount, converted by molar mass.

Columns and labels:
Assay type in all cases: functional
Mycobacterium kansasii [1] = assay: In vitro inhibition of Mycobacterium Kansasi (My 6 509/96) growth after 21 days culture.; details: 504 h
Mycobacterium avium [2] = assay: In vitro inhibition of Mycobacterium Avium (My 330/88) growth after 21 days culture.; details: 504 h
Summary of the method: (§1)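 Micromethod broth MIC. Compounds tested at 500, 250, 125, 32, 16, 8, 4 and 2, plus one intermediate level between 125 and 32. Plates incubated at 37 C and read at 7, 14 and 21 days. MIC is the lowest concentration at which growth of the mycobacteria was inhibited. MIC could not be set where solubility in the test medium was limited.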

Mycobacterium kansasii [3] = assay: In vitro inhibition of Mycobacterium Kansasi (My 6 509/96) growth after 7 days culture.; details: 168 h
Mycobacterium kansasii [4] = assay: In vitro inhibition of Mycobacterium Kansasi (My 235/80) growth after 21 days culture.; details: 504 h
Mycobacterium avium [5] = assay: In vitro inhibition of Mycobacterium Avium growth after 14 days culture.; details: 336 h; summary of the method: as §1
Mycobacterium kansasii [6] = assay: In vitro inhibition of Mycobacterium Kansasi (My 6 509/96) growth after 14 days culture.; details: 336 h
[7] = system: Mycobacterium tuberculosis; assay: In vitro inhibition of Mycobacterium Tuberculosis (My 331/88) growth after 14 days culture.; details: 336 h; summary of the method: as §1
Mycobacterium kansasii [8] = assay: In vitro inhibition of Mycobacterium Kansasi (My 235/80) growth after 7 days culture.; details: 168 h
[9] = system: Mycobacterium tuberculosis; assay: In vitro inhibition of Mycobacterium Tuberculosis (My 331/88) growth after 21 days culture.; details: 504 h; summary of the method: as §1
Mycobacterium kansasii [10] = assay: In vitro inhibition of Mycobacterium Kansasi (My 235/80) growth after 14 days culture.; details: 336 h
Mycobacterium avium [11] = assay: In vitro minimum inhibitory concentration the compound for anti-mycobacterial activity was determined against Mycobacterium avium (My 330/88) by micromethod after 21 days of incubation; details: 504 h; summary of the method: as §1
Mycobacterium kansasii [12] = assay: In vitro minimum inhibitory concentration the compound for anti-mycobacterial activity was determined against Mycobacterium kansasii (My 6 509/96) by micromethod after 7 days of incubation; details: 168 h
Mycobacterium kansasii [13] = assay: In vitro minimum inhibitory concentration the compound for anti-mycobacterial activity was determined against Mycobacterium kansasii (My 235/80) by micromethod after 14 days of incubation; details: 336 h
Mycobacterium kansasii [14] = assay: In vitro minimum inhibitory concentration the compound for anti-mycobacterial activity was determined against Mycobacterium kansasii (My 6 509/96) by micromethod after 21 days of incubation; details: 504 h
Mycobacterium kansasii [15] = assay: In vitro minimum inhibitory concentration the compound for anti-mycobacterial activity was determined against Mycobacterium kansasii (My 235/80) by micromethod after 21 days of incubation; details: 504 h
Mycobacterium kansasii [16] = assay: In vitro minimum inhibitory concentration the compound for anti-mycobacterial activity was determined against Mycobacterium kansasii (My 6 509/96) by micromethod after 14 days of incubation; details: 336 h
Mycobacterium avium [17] = assay: In vitro minimum inhibitory concentration the compound for anti-mycobacterial activity was determined against Mycobacterium avium (My 330/88) by micromethod after 14 days of incubation; details: 336 h; summary of the method: as §1
HeLa = assay: The compound was tested for cytotoxicity against HeLa cells.; details: Homo sapiens
[18] = Ratio of cytotoxicity to minimum inhibitory concentration of Mycobacterium tuberculosis My 331/88 was evaluated

| Structure (SMILES) | MIC (Mycobacterium kansasii [1]) | MIC (Mycobacterium avium [2]) | MIC (Mycobacterium kansasii [3]) | MIC (Mycobacterium kansasii [4]) | MIC (Mycobacterium avium [5]) | MIC (Mycobacterium kansasii [6]) | MIC [7] | MIC (Mycobacterium kansasii [8]) | MIC [9] | MIC (Mycobacterium kansasii [10]) | MIC (Mycobacterium avium [11]) | MIC (Mycobacterium kansasii [12]) | MIC (Mycobacterium kansasii [13]) | MIC (Mycobacterium kansasii [14]) | MIC (Mycobacterium kansasii [15]) | MIC (Mycobacterium kansasii [16]) | MIC (Mycobacterium avium [17]) | CC50 (HeLa) | Safety index [18] |
| --- | --- | --- | --- | --- | --- | --- | --- | --- | --- | --- | --- | --- | --- | --- | --- | --- | --- | --- | --- |
| Sc1nc2ccccc2o1 | 1000 µM (≈ 151 µg/mL) | 500 µM (≈ 75.6 µg/mL) | 250 µM (≈ 37.8 µg/mL) | 1000 µM (≈ 151 µg/mL) | 250 µM (≈ 37.8 µg/mL) | 500 µM (≈ 75.6 µg/mL) | 500 µM (≈ 75.6 µg/mL) | 500 µM (≈ 75.6 µg/mL) | 500 µM (≈ 75.6 µg/mL) | 1000 µM (≈ 151 µg/mL) |  |  |  |  |  |  |  |  |  |
| O=[N+]([O-])c1cccc(CSc2nc3ccccc3o2)c1 | > 32 µM | > 62 µM | 32 µM (≈ 9.16 µg/mL) | > 32 µM | > 32 µM | 32 µM (≈ 9.16 µg/mL) | > 62 µM | 32 µM (≈ 9.16 µg/mL) | 125 µM (≈ 35.8 µg/mL) | > 32 µM |  |  |  |  |  |  |  |  |  |
| O=[N+]([O-])c1cccc(CSc2nc3ccccc3s2)c1 | > 62 µM | 62 µM (≈ 18.7 µg/mL) | 32 µM (≈ 9.68 µg/mL) | > 125 µM | 62 µM (≈ 18.7 µg/mL) | 62 µM (≈ 18.7 µg/mL) | > 62 µM | 62 µM (≈ 18.7 µg/mL) | > 125 µM | > 125 µM |  |  |  |  |  |  |  |  |  |
| c1ccc(CSc2nc3ccccc3s2)cc1 |  |  |  |  |  |  | 250 µM (≈ 64.3 µg/mL) | 62 µM (≈ 16 µg/mL) | 500 µM (≈ 129 µg/mL) |  | 62 µM (≈ 16 µg/mL) | 62 µM (≈ 16 µg/mL) | 500 µM (≈ 129 µg/mL) | 250 µM (≈ 64.3 µg/mL) | > 500 µM | 125 µM (≈ 32.2 µg/mL) | 32 µM (≈ 8.24 µg/mL) |  |  |
| O=[N+]([O-])c1cc(CSc2nc3ccccc3s2)cc([N+](=O)[O-])c1 | > 62 µM | 62 µM (≈ 21.5 µg/mL) |  | > 62 µM | 62 µM (≈ 21.5 µg/mL) | 32 µM (≈ 11.1 µg/mL) | 2 µM (≈ 0.695 µg/mL) | 16 µM (≈ 5.56 µg/mL) | 2 µM (≈ 0.695 µg/mL) | 16 µM (≈ 5.56 µg/mL) |  |  |  |  |  |  |  | > 144 µM | >72 |
| N#Cc1cccc(CSc2nc3ccccc3o2)c1 | 62 µM (≈ 16.5 µg/mL) | 62 µM (≈ 16.5 µg/mL) | 32 µM (≈ 8.52 µg/mL) | 125 µM (≈ 33.3 µg/mL) | 62 µM (≈ 16.5 µg/mL) | 62 µM (≈ 16.5 µg/mL) | 125 µM (≈ 33.3 µg/mL) | 32 µM (≈ 8.52 µg/mL) | 125 µM (≈ 33.3 µg/mL) | 62 µM (≈ 16.5 µg/mL) |  |  |  |  |  |  |  |  |  |
| N#Cc1cccc(CSc2nc3ccccc3s2)c1 | 125 µM (≈ 35.3 µg/mL) | 62 µM (≈ 17.5 µg/mL) | 32 µM (≈ 9.04 µg/mL) | 500 µM (≈ 141 µg/mL) | 32 µM (≈ 9.04 µg/mL) | 62 µM (≈ 17.5 µg/mL) | 62 µM (≈ 17.5 µg/mL) | 125 µM (≈ 35.3 µg/mL) | 250 µM (≈ 70.6 µg/mL) | 250 µM (≈ 70.6 µg/mL) |  |  |  |  |  |  |  |  |  |
| O=[N+]([O-])c1ccccc1CSc1nc2ccccc2s1 | 125 µM (≈ 37.8 µg/mL) | > 250 µM |  |  | 125 µM (≈ 37.8 µg/mL) | 32 µM (≈ 9.68 µg/mL) | 125 µM (≈ 37.8 µg/mL) | 62 µM (≈ 18.7 µg/mL) | 500 µM (≈ 151 µg/mL) | 125 µM (≈ 37.8 µg/mL) |  | 32 µM (≈ 9.68 µg/mL) |  |  | 500 µM (≈ 151 µg/mL) |  |  |  |  |
| O=[N+]([O-])c1ccc(CSc2nc3ccccc3o2)cc1 | > 32 µM | > 62 µM | 32 µM (≈ 9.16 µg/mL) | > 62 µM | > 32 µM | 32 µM (≈ 9.16 µg/mL) | > 62 µM | 32 µM (≈ 9.16 µg/mL) | > 125 µM | 32 µM (≈ 9.16 µg/mL) |  |  |  |  |  |  |  |  |  |
| O=[N+]([O-])c1cc(CSc2nc3ccccc3o2)cc([N+](=O)[O-])c1 | 8 µM (≈ 2.65 µg/mL) | > 32 µM | 4 µM (≈ 1.33 µg/mL) | 4 µM (≈ 1.33 µg/mL) | > 16 µM | 8 µM (≈ 2.65 µg/mL) | 8 µM (≈ 2.65 µg/mL) | 2 µM (≈ 0.663 µg/mL) | 8 µM (≈ 2.65 µg/mL) | 4 µM (≈ 1.33 µg/mL) |  |  |  |  |  |  |  | > 151 µM | >18.9 |
| Sc1nc2ccccc2s1 [2-MERCAPTOBENZOTHIAZOLE] |  |  |  |  |  |  | 62 µM (≈ 10.4 µg/mL) | 62 µM (≈ 10.4 µg/mL) | 62 µM (≈ 10.4 µg/mL) |  | > 62 µM | 62 µM (≈ 10.4 µg/mL) | 125 µM (≈ 20.9 µg/mL) | > 62 µM | > 125 µM | > 62 µM | > 62 µM |  |  |
| NNC(=O)c1ccncc1 [ISONIAZID] | 4 µM (≈ 0.549 µg/mL) | > 250 µM | 2 µM (≈ 0.274 µg/mL) | > 250 µM | > 250 µM | 2 µM (≈ 0.274 µg/mL) | 0.5 µM (≈ 0.0686 µg/mL) | > 250 µM | 1 µM (≈ 0.137 µg/mL) | > 250 µM |  |  |  |  |  |  |  |  |  |
